# Measurements taken from PMC11989202 (Molecular cancer research : MCR, 2025).
# Read-outs that look alike come from different tables or passages of the source.
# Assays:
# DR5 [1] = assay: DR5 immunoblot, MDA-MB-468 cells; type: cell-based; details: MDA-MB-468, 24 h; for Effect on DDA-induced DR5 upregulation and oligomerization: with 2.5 μM dMtcyDTDO, 20 μM CEAPIN-A7, 10 μM KIRA-6, 10 μM AMG-44; for DR5 levels and disulfide bonding (electrophoretic mobility): non-reducing immunoblot, dFtcyDTDO 2.5 μM, Tunicamycin 500 ng/ml, PERKi alone
# [2] = tested on: MDA-MB-468 breast cancer cells; assay: MTT cell viability assay, MDA-MB-468; type: cell-based; details: 72 h
# How it was run: (§1)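 Cells in 10% FBS–DMEM were seeded at 7,500 per well and kept 24 h at 37°C, then exposed to test compound for 72 h at 37°C. After medium removal they received 0.5 mg/ml MTT in PBS for 1 h at 37°C. Formazan was dissolved in DMSO and absorbance read at 570 and 690 nm. At least quadruplicate technical and three biological replicates were run.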
# WM793 melanoma cells = assay: MTT cell viability assay, WM793; type: cell-based; details: 72 h
# How it was run: as §1
# MET [3] = assay: MET/PCSK9 maturation; type: cell-based; details: MDA-MB-468, PERKi alone 1 μM, 24 h
# MET [4] = assay: MET/PCSK9 maturation; type: cell-based; details: HepG2, PERKi alone 1 μM, 24 h
# How it was run: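 HepG2 cells were grown in 10% FBS–DMEM at 37°C and 5% CO₂, then treated for 24 h. Cell lysates were run on immunoblots, under reducing conditions for MET.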
# protein synthesis = assay: Protein synthesis assay; type: cell-based; details: 24 h pre-treatment, 2 h pulse
# DR5 [5] = assay: DR5 immunoblot with autophagy/lysosome inhibitors; type: cell-based; details: inhibitor alone, absence of DDA treatment, versus vehicle
# 012/LVM2/LR10 tumors = assay: 012/LVM2/LR10 xenograft tumor study, H&E tumor histology; type: in vivo; details: 10 mg/kg dMtcyDTDO, 20 days, mice bearing 012/LVM2/LR10 tumors, versus vehicle
# DR5 [6] = assay: DR5 immunoblot, MCF10A cells; type: cell-based; details: non-transformed MCF10A, 2.5 μM, 24 h, reducing immunoblot
# DR5 [7] = assay: DR5 immunoblot, HaCaT keratinocytes; type: cell-based, human; details: 2.5 μM, 24 h, reducing immunoblot
# [8] = Metabolic stability in human liver microsomes; details: supplemented with NADPH (1 mM); substrate 10 μM; 1 mg/ml protein
# DR5 [9] = assay: DR5 immunoblot, T47D cells; type: cell-based; details: 2.5 μM, 24 h, reducing immunoblot
# DcR2 = DcR2 immunoblot; type: cell-based; details: after dFtcyDTDO treatment
compound,measurement,setting,value
CC(C)(C)c1nc(-c2ccc(NC(=O)Nc3cccc(C(F)(F)F)c3)c3ccccc23)c2c(N)nccn12 [KIRA-6],Effect on DDA-induced DR5 upregulation and oligomerization,DR5 [1],negated DR5 and TNFR1 upregulation by DDA treatment
Cn1cc(-c2ccc3c(c2)CCN3C(=O)Cc2cccc(C(F)(F)F)c2)c2c(N)ncnc21 [PERKi],Cell viability (MTT),[2]; PERKi alone,little effect on cell viability
same,Effect on dFtcyDTDO cytotoxicity (MTT),[2]; combination with dFtcyDTDO,strongly potentiated dFtcyDTDO cytotoxicity
same,Cell viability (MTT),WM793 melanoma cells; PERKi alone,little effect on cell viability
same,Effect on dFtcyDTDO cytotoxicity (MTT),WM793 melanoma cells; combination with dFtcyDTDO,strongly potentiated dFtcyDTDO cytotoxicity
same,DR5 levels and disulfide bonding (electrophoretic mobility),DR5 [1],no discernable effect
same,MET or PCSK9 processing,MET [3],no effect on MET or PCSK9 processing
same,MET or PCSK9 processing,MET [4],no effect on MET or PCSK9 processing
same,Protein synthesis (3H-Leucine incorporation) in the presence of Tunicamycin,protein synthesis,increased protein synthesis
same,Protein synthesis (3H-Leucine incorporation) in the presence of dFtcyDTDO,protein synthesis,further decreased protein synthesis
CC(C)(O)CNc1ncc(-c2ccnc(Nc3ccnc(Cl)c3)n2)c(CC2CC2)n1 [VPS34i],DR5 levels,DR5 [5],increased DR5 expression to a similar extent as Bafilomycin
Tunicamycin,DR5 levels and disulfide bonding (electrophoretic mobility),DR5 [1],increased DR5 levels without altering its mobility
CO/C1=C\C(C)=C\[C@@H](C)[C@@H](O)[C@@H](C)C/C(C)=C/C=C/[C@H](OC)[C@@H]([C@@H](C)[C@@H](O)[C@H](C)[C@@]2(O)C[C@@H](O)[C@H](C)[C@@H](C(C)C)O2)OC1=O [Bafilomycin A1],DR5 levels,DR5 [5],increased levels of monomeric and oligomeric DR5 isoforms
CO[C@H]1C[C@@H]2CS(=O)(=O)SC[C@H]2C[C@@H]1OC [dMtcyDTDO],Breast tumor tissue histology (H&E),012/LVM2/LR10 tumors,extensive death of tumor tissue
same,DR5 levels,DR5 [6],did not increase DR5 levels
same,DR5 levels,DR5 [7],did not increase DR5 levels
same,t1/2 in human liver microsomes,[8],47.9 min
CCN(CC)CCCC(C)Nc1ccnc2cc(Cl)ccc12 (stereo not drawn) [Chloroquine],DR5 levels,DR5 [5],increased DR5 levels
O=S1(=O)CC2CC(F)C(F)CC2CS1 (stereo not drawn) [dFtcyDTDO],DR5 levels,DR5 [9],increased DR5 levels
same,DR5 levels,DR5 [6],did not increase DR5 levels
same,DR5 levels,DR5 [7],did not increase DR5 levels
same,DR5 levels and disulfide bonding (electrophoretic mobility),DR5 [1],altered DR5 levels and disulfide bonding
same,DcR2 levels,DcR2,upregulation of DcR2
same,t1/2 in human liver microsomes,,> 60 min
Cc1ccc2cc(-c3c(C)ccc(C(=O)c4c(-c5ccccc5)n(C)n(-c5ccccc5)c4=O)c3N)ccc2n1 [AMG44],Effect on DDA-induced DR5 upregulation and oligomerization,DR5 [1],potentiated DDA-induced DR5 upregulation and oligomerization
O=S1(=O)CC2CCCCC2CS1 (stereo not drawn) [tcyDTDO],t1/2 in human liver microsomes,,11.9 min
O=C(Nc1cnn(Cc2ccc(C(F)(F)F)cc2C(F)(F)F)c1)c1cc(-c2ccco2)on1 [CEAPIN-A7],Effect on DDA-induced DR5 upregulation and oligomerization,DR5 [1],without effect
